The source made the active and inactive calls. No cut-off for these calls is given here.
Experiments:
[1] = Toxicity in female athymic nude mouse xenografted with human HCC515 cells harboring SMARCA4 mutant assessed as change in body weight at 5 mg/kg, po administered once daily via gavage for 19 days relative to control; type: organism-based; conditions: in vivo, 456 h, time 19 day
Outline: (§1)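 Cells (H1568 2 × 10^6, H2023 10 × 10^6, HCC515 5 × 10^6) in PBS:Matrigel 1:1, 200 μL, injected subcutaneously into flanks of 6–8-week-old females. Randomized at mean tumor volume 60 mm3 (H1568) or <200 mm3 (others). Dosed in 0.5% methylcellulose + 0.2–1% Tween-80, sonicated on ice. Caliper tumor volume and body weight tracked, mean ± SEM.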

[2] = molecular target: T1, Protein cereblon/SWI/SNF-related matrix-associated actin-dependent regulator of chromatin subfamily A member 2 (Homo sapiens, UniProt P51531+Q96SW2); assay: PROTAC activity at CRBN/SMARCA2 in human H322 cells harboring SMARCA4 mutant assessed as induction of SMARCA2 degradation at 0.1 uM in presence of bortezomib by immunoblot analysis; type: cell-based
[3] = molecular target: T1, Protein cereblon/SWI/SNF-related matrix-associated actin-dependent regulator of chromatin subfamily A member 2; assay: PROTAC activity at CRBN/SMARCA2 in CRBN knockout human H322 cells harboring SMARCA4 mutant assessed as induction of SMARCA2 degradation at 0.1 uM by immunoblot analysis; type: cell-based
[4] = In vivo PROTAC activity at CRBN/SMARCA2 in female athymic nude mouse xenografted with human HCC515 cells harboring SMARCA4 mutant assessed as SMARCA2 degradation at 5 mg/kg, po administered once daily via gavage for 19 days by Western blotting analysis relative to control; type: functional; conditions: time 19 day
Outline: (§2)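 Female nude mice aged 6–8 weeks carried subcutaneous flank xenografts in PBS/Matrigel 1:1: H2023 at 10 × 10^6 cells or HCC515 at 5 × 10^6 cells. Randomised below 200 mm3. 5 mg/kg or vehicle given by oral gavage once daily for 19 days in 0.5% methylcellulose with Tween-80 (0.2% for H2023, 1% for HCC515). Tumours collected 24 h after dosing. SMARCA2 measured by Western blot against β-actin, relative to vehicle.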

[5] = In vivo PROTAC activity at CRBN/SMARCA2 in female athymic nude mouse xenografted with human NCI-H2023 cells harboring SMARCA4 mutant assessed as SMARCA2 degradation at 5 mg/kg, po administered once daily via gavage for 19 days by Western blotting analysis relative to control; type: functional; conditions: time 19 day; outline: as §2
[6] = molecular target: Transcriptional coactivator YAP1 (Homo sapiens) (UniProt P46937); assay: Induction of YAP1 phosphorylation at S127 residue in human H322 cells harboring SMARCA4 mutant at 0.1 uM incubated for 96 hrs by immunoblot analysis; type: cell-based; conditions: filed as activator
[7] = molecular target: T1, Protein cereblon/SWI/SNF-related matrix-associated actin-dependent regulator of chromatin subfamily A member 2; assay: PROTAC activity at CRBN/SMARCA2 in human H322 cells harboring SMARCA4 mutant assessed as induction of SMARCA2 degradation at 0.1 uM in presence of pomalidomide by immunoblot analysis; type: cell-based
[8] = molecular target: Transcriptional coactivator YAP1 (Homo sapiens) (UniProt P46937); assay: Induction of YAP1 phosphorylation at S109 residue in human H322 cells harboring SMARCA4 mutant at 0.1 uM incubated for 96 hrs by immunoblot analysis; type: cell-based; conditions: filed as activator
[9] = Antitumor activity against human NCI-H2023 cells harboring SMARCA4 mutant xenografted in female athymic nude mouse assessed as tumor growth inhibition at 5 mg/kg, po administered once daily via gavage for 19 days relative to control; type: functional; conditions: NCI-H2023, 456 h, time 19 day, read-out: TGI; outline: as §1
[10] = molecular target: T1, Protein cereblon/SWI/SNF-related matrix-associated actin-dependent regulator of chromatin subfamily A member 2; assay: PROTAC activity at CRBN/SMARCA2 in human NCI-H1792 cells harboring wild type SMARCA4 assessed as reduction in SMARCA2 protein level at 20 nM incubated for 24 hrs by TMT mass spectrometric analysis; type: cell-based
[11] = Drug metabolism in mouse liver microsomes assessed as oxidative dealkylation and mono-oxygenation mediated M3 metabolite formation at 10 uM incubated for 60 mins by LC-UV-HRMS analysis; type: ADME, Microsome; conditions: 1 h
Outline: (§3)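 Compound at 10 μM incubated with mouse liver microsomes at 37 °C for 60 min. Metabolites detected by LC-UV-HRMS, structures proposed from MS and MS2 data, and each metabolite given as a percentage.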

[12] = molecular target: T1, Protein cereblon/SWI/SNF-related matrix-associated actin-dependent regulator of chromatin subfamily A member 2; assay: PROTAC activity at CRBN/SMARCA2 in human H322 cells harboring SMARCA4 mutant assessed as induction of SMARCA2 degradation at 1 uM in presence of bortezomib by immunoblot analysis; type: cell-based
[13] = Toxicity in immunocompromised mouse xenografted with human NCI-H1568 cells assessed as drug tolerance at 80 mg/kg, administered once daily for 21 days; type: organism-based; conditions: in vivo, 504 h, time 21 day
[14] = Drug metabolism in mouse liver microsomes assessed as Mono-oxygenation and hydrogenation mediated M1 metabolite formation at 10 uM incubated for 60 mins by LC-UV-HRMS analysis; type: ADME, Microsome; conditions: 1 h; outline: as §3
[15] = test system: NCI-H2030; assay: Antitumor activity against human NCI-H2030 cells harboring KRAS G12C mutant/SMARCA4 mutant assessed as cell growth inhibition incubated for 7 days by Incucyte S3 analysis; type: functional, cell-based; conditions: time 7.0 day
Outline: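 H2030 cells plated at 500 per well and grown overnight at 37 °C. Treated with 3-fold dilutions of sotorasib, test agent, or both. Confluency imaged every 4 h for 7 days on IncuCyte S3. Synergy scored as Bliss/Lowe consensus, >10 taken as synergy.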

[16] = molecular target: T1, Protein cereblon/SWI/SNF-related matrix-associated actin-dependent regulator of chromatin subfamily A member 2; assay: PROTAC activity at CRBN/SMARCA2 in human H322 cells harboring SMARCA4 mutant assessed as induction of SMARCA2 degradation at 1 uM in presence of MLN4924 by immunoblot analysis; type: cell-based
[17] = In vivo PROTAC activity at CRBN/SMARCA2 in C57BL/6 mouse assessed as induction of SMARCA2 degradation in spleen at 80 mg/kg, po administered once daily via gavage for 3 days by Western blotting analysis relative to control; type: functional; conditions: time 3 day
Outline: (§4)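 Oral dosing once daily for 3 days: 5–80 mg/kg in C57BL/6 mice, 10–80 mg/kg in CrbnI391V mice. Euthanized 24 h after last dose. Plasma drug level measured. Spleen SMARCA2 by Western blot against actin loading control, relative to vehicle.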

[18] = Toxicity in immunocompromised mouse xenografted with human NCI-H1568 cells assessed as change in body weight at 80 mg/kg, administered once daily for 21 days; type: organism-based; conditions: in vivo, 504 h, time 21 day
[19] = Drug concentration in CRBN I391V mutant mouse plasma at 10 mg/kg, po administered once daily for 3 days and measured at 24 hrs post last dose; type: ADME, organism-based; conditions: time 3 day; outline: as §4
[20] = molecular target: T1, Protein cereblon/SWI/SNF-related matrix-associated actin-dependent regulator of chromatin subfamily A member 2; assay: PROTAC activity at CRBN/SMARCA2 in CRBN knockout human H322 cells harboring SMARCA4 mutant assessed as induction of SMARCA2 degradation at 1 uM by immunoblot analysis; type: cell-based
[21] = molecular target: T1, Protein cereblon/SWI/SNF-related matrix-associated actin-dependent regulator of chromatin subfamily A member 2; assay: PROTAC activity at CRBN/SMARCA2 in human H322 cells harboring SMARCA4 mutant assessed as induction of SMARCA2 degradation at 1 uM in presence of Gen-1 by immunoblot analysis; type: cell-based
[22] = molecular target: Transcriptional coactivator YAP1 (Homo sapiens) (UniProt P46937); assay: Induction of YAP1 phosphorylation at S109 residue in human H322 cells harboring SMARCA4 mutant at 1 uM incubated for 96 hrs by immunoblot analysis; type: cell-based; conditions: filed as activator

Chain of Transcriptional coactivator YAP1 (Homo sapiens) (P46937 whole entry): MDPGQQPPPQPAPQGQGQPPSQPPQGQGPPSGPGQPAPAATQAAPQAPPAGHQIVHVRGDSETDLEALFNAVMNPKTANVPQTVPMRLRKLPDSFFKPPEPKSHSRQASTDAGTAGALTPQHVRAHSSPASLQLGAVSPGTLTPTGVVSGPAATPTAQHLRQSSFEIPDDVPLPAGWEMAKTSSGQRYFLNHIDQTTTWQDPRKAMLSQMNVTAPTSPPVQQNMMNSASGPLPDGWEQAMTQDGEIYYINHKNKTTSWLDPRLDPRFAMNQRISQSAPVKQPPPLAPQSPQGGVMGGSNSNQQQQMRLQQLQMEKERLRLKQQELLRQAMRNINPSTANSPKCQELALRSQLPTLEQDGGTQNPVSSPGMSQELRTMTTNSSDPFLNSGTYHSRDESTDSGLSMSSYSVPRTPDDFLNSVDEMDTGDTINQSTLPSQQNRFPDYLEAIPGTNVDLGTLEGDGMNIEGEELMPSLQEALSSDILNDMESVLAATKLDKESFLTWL

With `Nc1nnc(-c2ccccc2O)cc1N1CCN(Cc2ccc(N3CCN(CCOc4cccc5c4C(=O)N(C4CCC(=O)NC4=O)C5=O)CC3)c(F)c2)CC1` (configuration not stated) the Activity [1] was < 20%, the Activity [2] was “inactive” and the Activity [3] was “inactive”. For the same compound, the Activity [4] was 96%, the Activity [5] was 76% and the Activity [6] was “Active”. The Activity [7] was “inactive”, the Activity [8] was “Active” and the inhibition in vivo at 5 mg/kg [9] was 62.5%. The Activity [10] was “Active”.

In the case of `Nc1nnc(-c2ccccc2O)cc1N1CCN(Cc2ccc(N3CCC(CN4CCN(c5ccc6c(c5)C(=O)N(C5CCC(=O)NC5=O)C6=O)CC4)CC3)c(F)c2)CC1` (configuration not stated), the Drug metabolism [11] was “metabolite_detected”, the Activity [12] was “inactive” and the Activity [13] was “Non-toxic”. For the same compound, the Drug metabolism [14] was “metabolite_detected”, the Activity [15] was “Active; Minimal Inhibition Observed” and the Activity [16] was “inactive”. The Activity [17] was 70%, the Activity [18] was “Non-toxic” and the concentration at 72 h [19] was 1000 nM. For the same compound, the Activity [20] was “inactive”, the Activity [21] was “inactive” and the Activity [22] was “Active”.
